Calls of active or inactive are those of the source. No cut-off for these calls is given here.
Key:
[1] = molecular target: T1, Nicotinamide phosphoribosyltransferase (Homo sapiens, UniProt P43490); test: Inhibition of NAMPT in human HL60 cells assessed as decrease in cellular NAD+ level after 24 hrs in presence of NA by MTT assay; assay type: cell-based
Method in brief: (§1)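 Rescue test in HCT116, K562, HL60 and HEL cells, with NA supplemented at 4 μM alongside compound treatment.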
Target sequence in this assay (P43490 whole entry, looked up): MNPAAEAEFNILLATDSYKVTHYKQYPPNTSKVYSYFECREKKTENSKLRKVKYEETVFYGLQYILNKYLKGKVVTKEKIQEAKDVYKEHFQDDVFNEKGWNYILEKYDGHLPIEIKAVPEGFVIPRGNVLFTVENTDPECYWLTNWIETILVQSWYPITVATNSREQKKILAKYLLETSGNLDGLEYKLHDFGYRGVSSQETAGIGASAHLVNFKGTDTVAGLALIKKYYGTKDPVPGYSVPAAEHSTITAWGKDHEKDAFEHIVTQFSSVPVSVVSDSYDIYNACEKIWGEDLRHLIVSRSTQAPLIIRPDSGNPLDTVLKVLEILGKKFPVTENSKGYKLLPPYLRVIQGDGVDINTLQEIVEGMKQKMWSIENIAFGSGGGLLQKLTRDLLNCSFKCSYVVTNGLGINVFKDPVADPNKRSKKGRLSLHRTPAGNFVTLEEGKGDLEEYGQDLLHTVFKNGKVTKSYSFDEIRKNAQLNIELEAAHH

[2] = molecular target: T1, Nicotinamide phosphoribosyltransferase; test: Inhibition of NAMPT in human HL60 cells assessed as decrease in cellular NAD+ level after 24 hrs in presence of NMN by MTT assay; assay type: cell-based
Method in brief: (§2)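 Rescue test in HCT116, K562, HL60 and HEL cells, with NMN supplemented at 10 μM alongside compound treatment.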
Target sequence in this assay (P43490 whole entry, looked up): as above

[3] = molecular target: T1, Nicotinamide phosphoribosyltransferase; test: Inhibition of NAMPT in human HCT116 cells assessed as decrease in cellular NAD+ level after 24 hrs in presence of NMN by MTT assay; assay type: cell-based; method in brief: as §2
Target sequence in this assay (P43490 whole entry, looked up): as above

HL-60 [4] = test: Antiproliferative activity against human HL60 cells assessed as reduction in cell viability after 72 hrs by CCK8 assay; assay type: functional, cell-based; conditions: HL-60, 72 h
[5] = molecular target: T1, Nicotinamide phosphoribosyltransferase; test: Inhibition of NAMPT in human HCT116 cells assessed as decrease in cellular NAD+ level after 24 hrs in presence of NA by MTT assay; assay type: cell-based; method in brief: as §1
Target sequence in this assay (P43490 whole entry, looked up): as above

[6] = molecular target: T1, Nicotinamide phosphoribosyltransferase; test: Inhibition of NAMPT in human HCT116 cells assessed as decrease in cellular NAD+ level after 24 hrs by MTT assay; assay type: cell-based
Method in brief: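 Relative cellular NAD+ level in HCT116 cells after 24 h exposure to a range of compound concentrations, compared qualitatively with an untreated control.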
Target sequence in this assay (P43490 whole entry, looked up): as above

HEL [7] = test: Antiproliferative activity against human HEL cells NAMPT deficient assessed as reduction in cell viability after 72 hrs by CCK8 assay; assay type: functional, cell-based
Method in brief: (§3)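 NAMPT-deficient cells were generated by siRNA knockdown of NAMPT before cytotoxicity testing.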

K562 [8] = test: Antiproliferative activity against human K562 cells NAMPT deficient assessed as reduction in cell viability after 72 hrs by CCK8 assay; assay type: functional, cell-based; conditions: K562, 72 h; method in brief: as §3
HL-60 [9] = test: Antiproliferative activity against human HL60 cells NAMPT deficient assessed as reduction in cell viability after 72 hrs by CCK8 assay; assay type: functional, cell-based; conditions: HL-60, 72 h; method in brief: as §3
[10] = molecular target: T1, Nicotinamide phosphoribosyltransferase; test: Inhibition of NAMPT in human K562 cells assessed as decrease in cellular NAD+ level after 24 hrs in presence of NA by MTT assay; assay type: cell-based; method in brief: as §1
Target sequence in this assay (P43490 whole entry, looked up): as above

[11] = molecular target: T1, Nicotinamide phosphoribosyltransferase; test: Inhibition of NAMPT in human HEL cells assessed as decrease in cellular NAD+ level after 24 hrs in presence of NMN by MTT assay; assay type: cell-based; method in brief: as §2
[12] = molecular target: T1, Nicotinamide phosphoribosyltransferase; test: Inhibition of human NAMPT using NAM and PRPP as substrates incubated for 90 mins in presence of NMNAT by fluorometric method
Target sequence in this assay (P43490 whole entry): as the sequence (P43490 whole entry, looked up) above

K562 [13] = test: Antiproliferative activity against human K562 cells assessed as reduction in cell viability after 72 hrs by CCK8 assay; assay type: functional, cell-based; conditions: K562, 72 h
HCT-116 [14] = test: Antiproliferative activity against human HCT116 cells NAMPT deficient assessed as reduction in cell viability after 72 hrs by CCK8 assay; assay type: functional, cell-based; conditions: HCT-116, 72 h; method in brief: as §3
HEL [15] = test: Antiproliferative activity against human HEL cells assessed as reduction in cell viability after 72 hrs by CCK8 assay; assay type: functional, cell-based
[16] = molecular target: T1, Nicotinamide phosphoribosyltransferase; test: Inhibition of NAMPT in human HEL cells assessed as decrease in cellular NAD+ level after 24 hrs in presence of NA by MTT assay; assay type: cell-based; method in brief: as §1
[17] = molecular target: T1, Nicotinamide phosphoribosyltransferase; test: Inhibition of NAMPT in human K562 cells assessed as decrease in cellular NAD+ level after 24 hrs in presence of NMN by MTT assay; assay type: cell-based; method in brief: as §2
HCT-116 [18] = test: Antiproliferative activity against human HCT116 cells assessed as reduction in cell viability after 72 hrs by CCK8 assay; assay type: functional, cell-based; conditions: HCT-116, 72 h

- inhibition [1]: inactive
- inhibition [2]: inactive
- inhibition [3]: inactive
- IC50 (HL-60 [4]): 0.0022 µM
- inhibition [5]: inactive
- inhibition [6]: Active
- IC50 (K562 [8]): 2.4 µM
- IC50 (HL-60 [9]): 3.2 µM
- inhibition [10]: inactive
- inhibition [11]: inactive
- IC50 [12]: 2.1 µM
- IC50 (K562 [13]): 0.32 µM
- IC50 (HCT-116 [14]): > 20 µM
- inhibition [16]: inactive
- inhibition [17]: inactive
- IC50 (HCT-116 [18]): 0.34 µM
Structure (SMILES): Nc1cc(F)ccc1NC(=O)c1ccc(CNC(=O)/C=C/c2cccnc2)cc1 [TUCIDINOSTAT]
- IC50 (HEL [7]): 1.8 µM
- IC50 (HEL [15]): 0.013 µM

Reference: ChEMBL document CHEMBL4334541, “Nicotinamide Phosphoribosyltransferase (NAMPT) Is a New Target of Antitumor Agent Chidamide” (ACS Med Chem Lett, 2020)
